Bioassay records (PubChem BioAssay)
bCat nuc transl = modulators of beta-catenin nuclear translocation; nuclear translocation activity, % at 5 µM; HeLa beta-catenin nuclear translocation, immunofluorescence imaging; 0.3% of 190,000 active; AID 1665;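 active = nuclear translocation activity above 50% at 5 µM, with a well cell count of 50 or more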;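 note: per-cell ratio of nuclear to cytoplasmic median beta-catenin stain intensity; plate controls were DMSO negative control for no effect and GSK-3 inhibitor IX positive control for full effect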
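System: Human HeLa cells, endogenous beta-catenin | Compound dosing: 5 µM primary, 0.02–20 µM confirmation | Timing: 24 h compound exposure at 37°C, 5% CO2 | Measured by: Fluorescence imaging of beta-catenin antibody stain plus DAPI | Read-out basis: % activation of per-cell nuclear versus cytoplasmic median beta-catenin signal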
EP2 mod = modulates human prostaglandin E2 receptor EP2 signaling; 0.83% of 260,000 active; induction, % at 25 µM; EP2-expressing cells, cAMP HTRF FRET, PGE2 co-stimulation;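 active = compounds whose cAMP rise, as percent of the full-agonist control response, exceeds 60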;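 note: rat C6 glioma line stably carrying human EP2 under a CMV promoter; the protocol text gives 20 µM as final concentration; 100% = response of wells given 1 µM PGE2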
Target sequence (P43116 whole entry, looked up): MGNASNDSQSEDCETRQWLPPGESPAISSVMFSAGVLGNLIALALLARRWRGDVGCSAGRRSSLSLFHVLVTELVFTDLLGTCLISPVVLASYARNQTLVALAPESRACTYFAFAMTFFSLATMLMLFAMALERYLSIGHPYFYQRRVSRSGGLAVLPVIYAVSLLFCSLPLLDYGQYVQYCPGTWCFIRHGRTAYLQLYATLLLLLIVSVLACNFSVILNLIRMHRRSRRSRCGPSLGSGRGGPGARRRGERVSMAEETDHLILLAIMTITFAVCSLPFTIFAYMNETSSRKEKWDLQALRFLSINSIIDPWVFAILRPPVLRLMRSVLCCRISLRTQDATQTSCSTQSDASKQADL
Tb hexokinase = T. brucei hexokinase 1 inhibition; 0.11% of 220,000 active; recombinant TbHK1, G6PDH-coupled NADH A340; inhibition, % at 10 µM;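 active = inhibition of 50% or more in the single-dose primary screen; inactive = inhibition below 50%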
EP2 antag = EP2 receptor (human) inhibition; C6 glioma cells expressing human EP2, cAMP TR-FRET; cells stimulated with saturating PGE2; AID 1422; P43116; 0.52% of 260,000 active; inhibition, % at 25 µM;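 active = percent inhibition above 40 after rounding to a whole number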;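 note: rat C6 glioma host cells with rolipram phosphodiesterase inhibitor present; the protocol text gives 20 µM as final concentration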
MT stabilizer = microtubule stabilization, imaging screen. HeLa tubulin immunostaining HCS, 24 h; share of cells brighter than vehicle mean+2SD. % tubulin-high responders, % at 10 µM. 0.83% of 200,000 active. AID 2205;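 active = plate Z-score above 3 for both tubulin-high and condensed-nucleus cell shares, with cell loss under 80%, at 10 µM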;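 note: anti alpha tubulin signal scored within the nucleus-defined area of each cell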
Efa HMGR inh = E. faecalis class II HMG-CoA reductase inhibition. AID 1066. inhibition, % at 10 µM. 0.41% of 190,000 active. purified E. faecalis HMGR, NADPH absorbance 340 nm kinetic;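 active = inhibition above a set limit, the median over all tested compounds plus 3 SD, cut at about 9.5% in these data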;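 note: enzyme runs in reverse so mevalonate oxidation gives rising NADPH absorbance; 0% = complete reaction with DMSO and 100% = background rate lacking mevalonate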
An asterisk follows results filed as active; / = no result given; ! = not active in a repeat. Compounds with a hit are over-represented: about 2.4% of the library has one in this group of screens.

SMILES | bCat nuc transl | EP2 mod | Tb hexokinase | EP2 antag | MT stabilizer | Efa HMGR inh
CC(C)n1c(=S)[nH]c2scc(-c3cccs3)c2c1=O | 2 | -19 | 24 | 71* | / | /
N#[N+]c1ccc(Nc2ccccc2)cc1 | / | 28 | / | 43* | / | /
O=C(NC1CC2(CCCCC2)Oc2ccccc21)c1ccco1 (stereo not given) | / | 1 | / | 3 | / | /
Nc1c(C(=O)NC2CC2)c2nc3ccccc3nc2n1-c1ccc2c(c1)OCO2 | -5 | -18 | 0 | 16 | 2 | 2
CCOC(=O)CSc1ccc(-c2nc3ccccc3[nH]2)cn1 | 0 | -49 | -8 | 42*! | 3 | -2
Cc1cccc(N2CCN(c3nc4ccccc4n4cnnc34)CC2)c1C | -2 | 63* | -11 | 11 | 4 | 0
CC(=O)Cc1nsc(NC(=O)c2oc(-c3ccccc3Cl)cc2C)n1 | 1 | 6 | -32 | 9 | 2 | /
O=C(CSc1nnc(-c2ccco2)n1Cc1ccco1)Nc1cccc(F)c1 | / | -1 | / | 8 | / | /
COc1ccc(/C=C/C(=O)NCCN2CCOCC2)cc1OC | 0 | 3 | -14 | 5 | 5 | 1
Cc1cc(C)c(C(=O)NCc2ccco2)c(C)c1C(=O)NCc1ccco1 | / | 4 | / | 9 | / | /
Cc1cccc(N2CCN(C(=O)c3ccc4c(c3)OCCO4)CC2C)c1 (stereo not given) | 10 | -65 | -3 | 8 | 13* | 2
COc1cc(C(=O)NCCc2c[nH]c3ccccc23)ccc1OCc1c(C)noc1C | -1 | -103 | -3 | 88* | 4 | -3
O=C(NCc1nc(-c2ccncc2)n[nH]1)c1ccc(F)c(F)c1 | / | 5 | / | 5 | / | /
Cc1ccccc1OCCC(=O)OCC(=O)Nc1cc(S(=O)(=O)N2CCOCC2)ccc1Cl | -1 | -13 | -4 | 5 | 2 | 13*
CCCOc1ccccc1C1CC(=O)Nc2cc3c(cc21)OCCO3 (stereo not given) | -1 | 23 | 7 | / | 13* | 0
O/N=C/c1ccc2cccc(O)c2n1 | 0 | -5 | -9 | 6 | / | /
CCOC1(OCC)C(c2ccc(Cl)cc2)C(C#N)(C#N)C1(OCC)OCC (stereo not given) | 0 | 33 | 20 | / | 4 | 1
CCC1Oc2ccccc2N(CC(=O)NCc2ccco2)C1=O (stereo not given) | 1 | 4 | -1 | 5 | 2 | 41*
Cc1[nH]c2ccccc2c1/C=C/c1nc2ccccc2c(=O)[nH]1 | 1 | -66 | 3 | 14 | / | /
O=[N+]([O-])c1ccc(N(c2ccccc2)c2ccccc2)cc1 | -1 | 61* | 14 | 7 | 2 | -5
CCOc1ccccc1-c1nc2c([nH]1)c(=O)n(C)c(=O)n2C | 2 | 35 | -23 | 4 | 10 | -4
COCCN(Cc1cc2cc(C)cc(C)c2nc1Cl)C(=O)Nc1ccccc1 | 0 | 16 | -11 | 7 | 34* | 2
Cc1ccc(CN(C(=O)c2csnn2)C(C(=O)NC2CCCCC2)c2ccccn2)cc1 (stereo not given) | / | 6 | / | 6 | / | /
O=C(NCC(c1cccs1)N1CCOCC1)c1ccc(Br)o1 (stereo not given) | 1 | 27 | -5 | 8 | 22* | 4
CCOc1ccc(N2C(=O)S/C(=C\c3ccc(O)c(OC)c3)C2=O)cc1 | 3 | -51 | 1 | 16 | / | /
SMILES | bCat nuc transl | EP2 mod | Tb hexokinase | EP2 antag | MT stabilizer | Efa HMGR inh
COc1ccc(C2(C(=O)NC(C)Cc3ccccc3)CCOCC2)cc1OC (stereo not given) | / | -5 | / | 7 | / | /
CCSc1nnc(-c2ccc(C)cc2)c2ccccc12 | 1 | 11 | -8 | 15 | 6 | 2
COC(=O)c1ccc(NC(=O)CSc2nc3c(c(=O)n(C)c(=O)n3C)n2C)cc1 | / | 5 | / | 7 | / | /
COCCCN=C1NN=C(c2cc(C)n(-c3ccccc3F)c2C)CS1 | 92* | -5 | -18 | 4 | 19* | -4
Cc1cc(C)c2nc(C(F)(F)F)nc(N3CC(C)OC(C)C3)c2c1 (stereo not given) | 2 | 61* | -6 | / | 3 | 0
CCOC(=O)N1CCc2c(sc(NC(=O)Cc3ccccc3)c2C(=O)c2ccc(OC)cc2)C1 | 0 | 20 | -12 | 15 | / | /
Cc1cc(OCC(=O)Nc2nnc(C(C)C)s2)cc(C)c1Cl | / | -11 | / | 14 | / | /
CCNc1nc(NC(C)C)nc(SCCOc2ccc(C)cc2)n1 | 1 | 48 | 6 | 8 | 3 | -2
Cn1c(SCC(=O)Nc2ccc(NC(=O)c3cccs3)cc2)nnc1-c1ccncc1 | -3 | 20 | -1 | 7 | 3 | 11*
Cc1cc(C)c2cc3c(N)c(C(=O)N4CCOCC4)sc3nc2c1 | 0 | -24 | -16 | 3 | 4 | -1
CCOC(=O)Cn1nnnc1CN(Cc1ccccc1)Cc1cc2c(C)cc(C)cc2[nH]c1=O | / | 65* | / | 15 | / | /
COc1cc(OC)cc(C(=O)N[C@H]2CCC(=O)NC2c2cccnc2)c1 (stereo not given in full) | / | -45 | / | 8 | / | /
COc1ccc(/C=N/NC(=O)C(C)Sc2ccccn2)cc1[N+](=O)[O-] (stereo not given) | 0 | -31 | 3 | 4 | 2 | 15*
COc1ccc2[nH]c3c(C)c4ccncc4c(C)c3c2c1 | -3 | -46 | -7 | 87* | / | /
Cc1ccc(S(=O)(=O)Cc2ccc(C(=O)N3CCN(c4ccc(F)cc4)CC3)o2)cc1 | / | -18 | -6 | 10 | 24* | -5
Cn1c(C(=O)N(Cc2ccccc2)Cc2cccs2)cc2sccc21 | -4 | 65*! | 4 | 3 | 1 | -2
COc1cc(S(=O)(=O)N2CCN=C2c2ccccc2)ccc1F | / | -7 | 2 | 7 | 44* | 1
CC(Cc1ccc2c(c1)OCO2)c1nc2cnccn2c1NCc1cccs1 (stereo not given) | / | -43 | / | 3 | / | /
CCc1nc2cc(NC(=O)c3cnc(SC)nc3)ccc2n1C | / | -6 | / | 9 | / | /
c1ccc(CCNc2ccnc3cc4ccccc4cc23)cc1 | 2 | -83 | 5 | 58* | 31* | -3
C=CCNC(=O)CSc1nnc(-c2ccoc2C)n1CCc1ccccc1 | / | -8 | / | 7 | / | /
CN(C)c1ccc(CN(CCCn2ccnc2)Cc2nccn2C)cc1 | / | 6 | / | 9 | / | /
Cc1ccc(C2(C(=O)N[C@@H](Cn3nc(C4CC4)ccc3=O)C(C)C)CCCC2)cc1 | / | 34 | / | 9 | / | /
O=C(O)c1ccc(-c2nc3scc(-c4ccccc4)c3c(=O)[nH]2)cc1 | -1 | -7 | -48 | 41* | / | /
CCc1cc2c(C)ccc(C)c2nc1SCC(=O)Nc1ccccc1OC | / | 39 | / | 6 | / | /
CC(=O)N(Cc1ccccc1)c1nc(-c2ccccc2)cs1 | 0 | 64* | 6 | 8 | 1 | 5
